Rows were chosen to be rich in hits. Some 1.6% of all compounds tested hit in one or more screens of this group.
HGIII-sPLA2 inh – Blocks human group III sPLA2 activity. QFRET BODIPY PC-A2 liposome hydrolysis, fluorescence. AID 743126. inhibition, % at 12.2 µM. hit rate 0.56% among 370,000. Q9NZ20;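 active = inhibition above mean plus 3 SD of compounds lying within the high and low control bounds, cut at about 19% in these data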
Target sequence (Q9NZ20 whole entry, looked up): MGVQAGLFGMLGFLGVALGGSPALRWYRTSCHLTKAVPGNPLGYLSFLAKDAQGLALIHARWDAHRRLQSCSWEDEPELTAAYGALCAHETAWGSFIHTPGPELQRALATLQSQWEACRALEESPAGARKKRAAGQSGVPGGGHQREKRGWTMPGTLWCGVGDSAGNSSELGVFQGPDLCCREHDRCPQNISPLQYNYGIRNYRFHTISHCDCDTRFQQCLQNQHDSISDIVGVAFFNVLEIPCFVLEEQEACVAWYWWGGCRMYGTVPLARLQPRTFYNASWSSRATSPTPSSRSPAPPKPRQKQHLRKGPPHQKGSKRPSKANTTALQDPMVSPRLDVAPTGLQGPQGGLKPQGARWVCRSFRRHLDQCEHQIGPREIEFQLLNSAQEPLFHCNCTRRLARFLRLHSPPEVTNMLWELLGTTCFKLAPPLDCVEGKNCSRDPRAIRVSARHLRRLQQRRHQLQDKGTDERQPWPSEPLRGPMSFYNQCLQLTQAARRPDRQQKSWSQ
procasp3 activ – procaspase-3 (human) activation; P42574; recombinant procaspase-3 D3A, Ac-DEVD-pNA absorbance 405 nm; activation, % at 8.5 µM; hit rate 0.11% among 330,000; AID 463141;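 active = activation above the mean of all tested compounds plus 3 SD, cut at about 21% in these data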
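Evaluation: percent activation relative to control range; Material: Procaspase-3 D3A mutant, all three cleavage aspartates alanine; Compound: single dose, 8.5 µM nominal compound, 0.8% DMSO; Replication: one well per compound; Signal: absorbance at 405 nm, 0 and 120 min; Schedule: 1 h preincubation plus 2 h reaction at 25 °C.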
proCasp7 act – counter-screen: procaspase-7 (human) activation. recombinant procaspase-7, Ac-DEVD-pNA absorbance 405 nm; D23A/D198A/D206A triple mutant, cannot self-cleave; scale: DMSO 0, 5 µM enzyme 100. activation, % at 8.5 µM. hit rate 0.093% among 330,000;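 active = percent activation above the screen-wide mean plus 3 SD, cut at about 25% in these data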
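Detection: p-Nitroaniline absorbance at 405 nm, read at 0 and 120 min; system: Uncleavable procaspase-7 mutant enzyme; evaluation: % activation from two-timepoint absorbance difference, scaled to controls; times: 1 h enzyme–compound preincubation and 2 h substrate reaction, both 25 °C; buffer or medium: Zinc-free HEPES pH 7.4 with 300 mM NaCl, 0.01% Triton X-100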
PLCb3 inh – blocks human PLC-beta3 enzyme activity; Purified PLC-beta3, fluorogenic substrate, fluorescence; inhibition, % at 12.2 µM; hit rate 0.18% among 370,000; in the data active = inhibition above about 11%
PLC-gamma1 inh – PLC-gamma1 (human) inhibition, primary screen; hit rate 0.84% among 370,000; P19174; inhibition, % at 12.2 µM; purified PLC-gamma1, fluorogenic substrate, fluorescence; in the data active = inhibition above about 9.5%
hGIII sPLA2 conf – human GIII-sPLA2 inhibition, confirmation; shares compounds with HGIII-sPLA2 inh; recombinant hGIII-sPLA2, BODIPY PC-A2 QFRET fluorescence; inhibition, % at 12.2 µM; hit rate 34% among 2,000; AID 743280;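 active = mean inhibition across triplicates above the hit cutoff set in the earlier primary screen, cut at about 19% in these data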
BODIPY interf – optically interferes with 535nm fluorescence in sPLA2 counter-screen | shares compounds with HGIII-sPLA2 inh | BODIPY FL product fluorescence interference, QFRET | inhibition, % at 12.2 µM | hit rate 8.5% among 2,000 | AID 743282;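 active = average inhibition above the solvent-only control mean plus 3 SD, cut at about 6% in these data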
BODIPY interf DR – interferes with 535nm fluorescence in dose response counter-screen | IC50, µM | 240 tested, under 10 active | BODIPY FL product fluorescence interference, cell-free | shares compounds with HGIII-sPLA2 inh;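 active = IC50 at or below 10 µM; inactive = IC50 above 10 µM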
A number is an active result.

For O=C(CSc1nc(=O)n(CCN2CCOCC2)c2c1CCC2)Nc1ccc(OC(F)(F)F)cc1 the results were HGIII-sPLA2 inh inactive, procasp3 activ inactive, proCasp7 act inactive, PLCb3 inh inactive and PLC-gamma1 inh inactive.
For CC(C)C(=O)N1CC[C@H]2[C@H](CCCN2Cc2ccc(F)cc2)C1 the results were HGIII-sPLA2 inh 21.9, PLCb3 inh inactive, PLC-gamma1 inh inactive, hGIII sPLA2 conf inactive and BODIPY interf inactive.
Screening CCOC(=O)C1=C(C)NC(C)=C(C(=O)OCC)C1/C=C/c1ccccc1 returned HGIII-sPLA2 inh inactive, procasp3 activ inactive, proCasp7 act inactive, PLCb3 inh inactive and PLC-gamma1 inh inactive.
`CCC(C)[C@H](NC(=O)[C@H](Cc1ccccc1)NC(=O)OC(C)(C)C)C(=O)NCc1ccccc1Br` (stereo partly specified) gave HGIII-sPLA2 inh 20, PLCb3 inh inactive, PLC-gamma1 inh inactive, hGIII sPLA2 conf inactive and BODIPY interf inactive.
`Cc1ccc(S(=O)(=O)Oc2ccccc2/C=N/O)cc1` gave HGIII-sPLA2 inh inactive, procasp3 activ inactive, proCasp7 act inactive, PLCb3 inh inactive and PLC-gamma1 inh inactive.
`CCn1c(C2CCN(S(=O)(=O)c3ccc(OC)cc3)CC2)n[nH]c1=S` gave HGIII-sPLA2 inh 21, procasp3 activ inactive, proCasp7 act inactive, PLCb3 inh inactive, PLC-gamma1 inh inactive, hGIII sPLA2 conf inactive and BODIPY interf inactive.
`O=C(Nc1nc2ccccc2[nH]1)c1cc(F)cc(F)c1` gave HGIII-sPLA2 inh 24, procasp3 activ inactive, proCasp7 act inactive, PLCb3 inh inactive, PLC-gamma1 inh inactive, hGIII sPLA2 conf 21 and BODIPY interf inactive.
Screening COc1ccc(NC(=O)COC(=O)c2cccn2C)cc1S(=O)(=O)N1CCCCC1 returned HGIII-sPLA2 inh inactive, procasp3 activ inactive, proCasp7 act inactive, PLCb3 inh inactive and PLC-gamma1 inh inactive.
Screening Cc1ccccc1-n1c(=S)[nH]c2nc3c(cc2c1=O)COC(C)(C)C3 returned HGIII-sPLA2 inh 20, procasp3 activ inactive, proCasp7 act inactive, PLCb3 inh inactive, PLC-gamma1 inh inactive, hGIII sPLA2 conf inactive and BODIPY interf inactive.
`O=C(N/N=C/c1ccc2c(c1)OCO2)c1ccc(Br)o1` gave HGIII-sPLA2 inh 19.4, procasp3 activ inactive, proCasp7 act inactive, PLCb3 inh inactive, PLC-gamma1 inh inactive, hGIII sPLA2 conf inactive and BODIPY interf inactive.
`CC(C)c1cc(C(=O)NNC(=S)NCc2ccco2)c(O)c(C(C)C)c1` gave HGIII-sPLA2 inh 51.5, procasp3 activ inactive, proCasp7 act inactive, PLCb3 inh inactive, PLC-gamma1 inh inactive, hGIII sPLA2 conf 56.8, BODIPY interf inactive and BODIPY interf DR inactive.
Screening O=C(c1ccccc1)N1CCN(C(=O)c2ccccc2)c2ccccc21 returned HGIII-sPLA2 inh inactive, PLCb3 inh inactive and PLC-gamma1 inh inactive.
`C=CC[C@@H](CC(=O)N[C@@H](CO)Cc1ccccc1)C(=O)N[C@H](COC(=O)[C@H](CC=C)CC(=O)OC(C)(C)C)Cc1c[nH]c2ccccc12` gave HGIII-sPLA2 inh inactive, procasp3 activ inactive, proCasp7 act inactive, PLCb3 inh inactive and PLC-gamma1 inh inactive.
COc1ccc(Cl)cc1C(Nc1cccnc1)c1ccc2cccnc2c1O (stereo unspecified) was read as HGIII-sPLA2 inh 31, procasp3 activ inactive, proCasp7 act inactive, PLCb3 inh inactive, PLC-gamma1 inh inactive, hGIII sPLA2 conf 35, BODIPY interf inactive and BODIPY interf DR inactive.
Cc1ccc(S(=O)(=O)N(CC(=O)N2CCCCCC2)c2ccccc2)cc1 was read as HGIII-sPLA2 inh inactive, procasp3 activ inactive, proCasp7 act inactive, PLCb3 inh inactive and PLC-gamma1 inh inactive.
For Oc1ccccc1N=Nc1ccccc1O the results were HGIII-sPLA2 inh 36, PLCb3 inh inactive, PLC-gamma1 inh inactive, hGIII sPLA2 conf 36, BODIPY interf inactive and BODIPY interf DR inactive.
`Cc1ccc(S(=O)(=O)N(C)C)cc1NC(=S)NNC(=O)C1CC1` gave HGIII-sPLA2 inh 30, procasp3 activ inactive, proCasp7 act inactive, PLCb3 inh inactive, PLC-gamma1 inh inactive, hGIII sPLA2 conf inactive and BODIPY interf inactive.
`CCCC(=O)Nc1nc2ccc(OC)cc2s1` gave HGIII-sPLA2 inh inactive, procasp3 activ inactive, proCasp7 act inactive, PLCb3 inh inactive and PLC-gamma1 inh inactive.
For CC(C)C1Cc2[nH]c(=S)[nH]c(=O)c2C(c2ccc(Cl)cc2)O1 (stereo unspecified) the results were HGIII-sPLA2 inh 19.8, PLCb3 inh inactive, PLC-gamma1 inh inactive, hGIII sPLA2 conf inactive and BODIPY interf inactive.
COC(=O)C1=C(C)N(Cc2cccc(C(F)(F)F)c2)C(=NCc2ccc(C(F)(F)F)cc2)NC1c1ccc(F)cc1 (stereo unspecified) was read as HGIII-sPLA2 inh inactive, PLCb3 inh inactive and PLC-gamma1 inh inactive.
For COc1ccc(NS(=O)(=O)c2cc(N)ccc2N2CCCC2)cc1 the results were HGIII-sPLA2 inh 21, procasp3 activ inactive, proCasp7 act inactive, PLCb3 inh inactive, PLC-gamma1 inh inactive, hGIII sPLA2 conf inactive and BODIPY interf inactive.
COc1ccc2oc(C(=O)Nc3nc(-c4ccccn4)cs3)c(C)c2c1 was read as HGIII-sPLA2 inh 22, procasp3 activ inactive, proCasp7 act inactive, PLCb3 inh inactive, PLC-gamma1 inh inactive, hGIII sPLA2 conf 25 and BODIPY interf inactive.
Screening NC(=O)c1cc([N+](=O)[O-])ccc1NCc1cccnc1 returned HGIII-sPLA2 inh inactive, procasp3 activ inactive, proCasp7 act inactive, PLCb3 inh inactive and PLC-gamma1 inh inactive.
For COc1ccc(O)c(/C=N/NC(=S)Nc2cccc(S(=O)(=O)N(C)C)c2)c1 the results were HGIII-sPLA2 inh 24.3, procasp3 activ inactive, proCasp7 act inactive, PLCb3 inh inactive, PLC-gamma1 inh inactive, hGIII sPLA2 conf inactive and BODIPY interf 11.6.
`N#CCOc1nc(N2CCCC2)nc(N2CCCC2)n1` gave HGIII-sPLA2 inh inactive, procasp3 activ inactive, proCasp7 act inactive, PLCb3 inh inactive and PLC-gamma1 inh inactive.
C=CCN1C=C/C(=C\C=C(C#N)C#N)c2ccccc21 was read as HGIII-sPLA2 inh 28, procasp3 activ inactive, proCasp7 act inactive, PLCb3 inh inactive, PLC-gamma1 inh inactive, hGIII sPLA2 conf 48 and BODIPY interf 13.
Screening COc1ccc(-n2sc3c(c2=S)-c2cc(OC)ccc2NC3(C)C)cc1 returned HGIII-sPLA2 inh 27, procasp3 activ inactive, proCasp7 act inactive, PLCb3 inh inactive, PLC-gamma1 inh inactive, hGIII sPLA2 conf inactive and BODIPY interf 8.1.
O=S(=O)(c1cccs1)N1CCC(CO)(Cc2cccc(F)c2)CC1 was read as HGIII-sPLA2 inh inactive, procasp3 activ inactive, proCasp7 act inactive, PLCb3 inh inactive and PLC-gamma1 inh inactive.

Screening results (PubChem BioAssay)
